For 16 compounds, inhibition and IC50 results are on record in ChEMBL document CHEMBL4130621, “Structure-Activity Relationship Studies with Tetrahydroquinoline Analogs as EPAC Inhibitors” (ACS Med Chem Lett, 2017).

SMILES strings stand for the structures. Calls of active or inactive are those of the source. The calls are words filed in the database; no cut-off is given here.

For assay [1], the target named is T1, Rap guanine nucleotide exchange factor 3 (Homo sapiens) (UniProt O95398).
T1 sequence (whole entry): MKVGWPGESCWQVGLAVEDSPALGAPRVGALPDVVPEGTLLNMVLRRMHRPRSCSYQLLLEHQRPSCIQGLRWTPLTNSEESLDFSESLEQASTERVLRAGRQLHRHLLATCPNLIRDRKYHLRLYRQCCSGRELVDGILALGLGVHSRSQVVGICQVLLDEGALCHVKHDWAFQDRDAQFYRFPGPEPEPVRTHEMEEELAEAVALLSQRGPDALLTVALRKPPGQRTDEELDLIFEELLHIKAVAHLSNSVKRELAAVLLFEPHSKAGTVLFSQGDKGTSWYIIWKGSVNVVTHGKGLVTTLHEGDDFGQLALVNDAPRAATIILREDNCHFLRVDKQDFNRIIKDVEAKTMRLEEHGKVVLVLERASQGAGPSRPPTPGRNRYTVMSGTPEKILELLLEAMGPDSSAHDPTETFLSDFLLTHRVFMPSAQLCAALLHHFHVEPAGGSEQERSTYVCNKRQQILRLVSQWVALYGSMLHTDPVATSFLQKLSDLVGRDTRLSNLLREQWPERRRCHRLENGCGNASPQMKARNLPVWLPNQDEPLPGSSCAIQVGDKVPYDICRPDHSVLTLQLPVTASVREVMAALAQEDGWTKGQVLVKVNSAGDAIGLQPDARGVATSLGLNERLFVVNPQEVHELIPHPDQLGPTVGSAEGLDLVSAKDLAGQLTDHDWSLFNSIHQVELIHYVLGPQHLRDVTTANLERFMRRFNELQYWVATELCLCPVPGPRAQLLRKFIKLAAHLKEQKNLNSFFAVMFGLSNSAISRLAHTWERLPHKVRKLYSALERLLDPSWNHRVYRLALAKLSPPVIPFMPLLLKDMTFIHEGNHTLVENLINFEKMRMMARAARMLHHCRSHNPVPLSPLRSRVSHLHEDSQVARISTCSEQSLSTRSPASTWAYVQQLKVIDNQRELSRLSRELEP
Description: Inhibition of recombinant human GST-tagged EPAC1 (149 to 881 residues) expressed in Escherichia coli Rosetta 2(DE3) assessed as reduction in guanine nucleotide exchange activity at 10 uM using BODIPY-labeled GDP loaded Rap1A by fluorescence assay relative to control. Summed up: (§1)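 EPAC1 was stimulated with the analog present at 10 or 50 μM. Activity was then measured as guanine nucleotide exchange factor activity toward Rap1 in a BODIPY-GDP-based assay, used as a screen.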

For assay [2], the target named is T1, Rap guanine nucleotide exchange factor 3 (Homo sapiens). In words: Inhibition of recombinant human GST-tagged EPAC1 (149 to 881 residues) expressed in Escherichia coli Rosetta 2(DE3) assessed as reduction in guanine nucleotide exchange activity at 50 uM using BODIPY-labeled GDP loaded Rap1A by fluorescence assay relative to control. The gist of the method: as §1

Assay [3] addresses T2, Rap guanine nucleotide exchange factor 3 (Homo sapiens, UniProt O95398).
T2 sequence (O95398 whole entry): T1 sequence (whole entry)
In words: Inhibition of recombinant human GST-tagged EPAC1 (149 to 881 residues) expressed in Escherichia coli Rosetta 2(DE3) assessed as reduction in guanine nucleotide exchange activity using BODIPY-labeled GDP loaded Rap1A by fluorescence assay.

In assay [4] the target is Rap guanine nucleotide exchange factor 4 (Homo sapiens, UniProt Q8WZA2). In words: Inhibition of recombinant human GST-tagged EPAC2 expressed in Escherichia coli Rosetta 2(DE3) assessed as reduction in guanine nucleotide exchange activity using BODIPY-labeled GDP loaded Rap1A by fluorescence assay.
Sequence of Rap guanine nucleotide exchange factor 4 (Q8WZA2 whole entry): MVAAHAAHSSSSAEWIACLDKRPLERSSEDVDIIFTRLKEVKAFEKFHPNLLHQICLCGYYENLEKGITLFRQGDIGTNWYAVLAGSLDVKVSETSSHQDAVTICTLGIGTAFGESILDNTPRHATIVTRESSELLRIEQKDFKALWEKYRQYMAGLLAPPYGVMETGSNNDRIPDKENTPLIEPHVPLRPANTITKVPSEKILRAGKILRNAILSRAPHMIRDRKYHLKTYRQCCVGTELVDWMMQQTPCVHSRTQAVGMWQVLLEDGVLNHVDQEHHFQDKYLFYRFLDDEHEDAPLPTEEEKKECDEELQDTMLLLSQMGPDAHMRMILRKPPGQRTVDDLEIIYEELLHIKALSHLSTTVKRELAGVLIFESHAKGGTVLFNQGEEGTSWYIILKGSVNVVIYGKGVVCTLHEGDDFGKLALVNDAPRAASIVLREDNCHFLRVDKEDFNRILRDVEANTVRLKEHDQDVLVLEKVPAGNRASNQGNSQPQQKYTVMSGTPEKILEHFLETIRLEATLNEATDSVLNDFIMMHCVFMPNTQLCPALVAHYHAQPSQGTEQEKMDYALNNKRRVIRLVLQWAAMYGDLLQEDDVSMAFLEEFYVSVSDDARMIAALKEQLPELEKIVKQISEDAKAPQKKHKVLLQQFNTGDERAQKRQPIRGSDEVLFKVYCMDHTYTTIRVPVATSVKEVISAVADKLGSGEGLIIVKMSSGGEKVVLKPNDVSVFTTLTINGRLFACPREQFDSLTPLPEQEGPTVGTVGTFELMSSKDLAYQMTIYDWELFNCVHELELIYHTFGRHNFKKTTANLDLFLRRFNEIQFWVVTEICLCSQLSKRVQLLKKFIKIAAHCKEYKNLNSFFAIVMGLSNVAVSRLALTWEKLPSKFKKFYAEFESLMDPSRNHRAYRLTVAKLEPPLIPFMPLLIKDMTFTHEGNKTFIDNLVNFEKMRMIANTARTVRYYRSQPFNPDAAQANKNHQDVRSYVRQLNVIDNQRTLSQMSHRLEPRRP

As to `C[C@@H]1CCc2c(ccc(F)c2Br)N1C=O`, the inhibition entry in assay [1] is “Active”.

As to `C[C@@H]1CCc2cc(F)ccc2N1C=O`, the inhibition result in assay [1] was “Active”.

With `CC1CCc2c(cc(Br)c(F)c2Br)N1` (centres undefined), the inhibition in assay [1] amounted to 40.8%; in assay [2], 74.1%.

`C[C@H]1CCc2c(cc(Br)c(F)c2Br)N1C=S`: the IC50 in assay [3] was over 100 µM.

On to `CC1CCc2c(ccc(F)c2Br)N1C=O` (centres undefined), for which the inhibition was found to be 15.8% in assay [1] and 42% in assay [2].

As for `C[C@H]1CCc2c(cc(Br)c(F)c2Br)N1`, the inhibition result in assay [1] is “Active”.

Consider `C[C@@H]1CCc2c(cc(Br)c(F)c2Br)N1C=S`, for which the IC50 in assay [3] was 17.6 µM.

In the case of `CC(=O)N1c2cc(Br)c(F)c(Br)c2CCC1C` (centres undefined), the figures for the inhibition in assay [1] and in assay [2] were 8.7% and 26.2%, respectively.

As for `C[C@@H]1CCc2c(cc(Br)c(F)c2Br)N1C=O`, the IC50 in assay [3] came out at 3.3 µM; in assay [4] it was 22.3 µM.

Take `CC1CCc2cc(F)ccc2N1C=O` (centres undefined): the inhibition in assay [1] came to 5.3%; in assay [2], 5%.

Consider `C[C@H]1CCc2c(ccc(F)c2Br)N1C=O`, for which the inhibition entry in assay [1] was “Active”.

For `CC1CCc2c(Br)c(F)c(Br)c(Br)c2N1C=O` (centres undefined), the inhibition in assay [1] worked out at 23.6%; in assay [2], 46%.

`C[C@H]1CCc2cc(F)ccc2N1C=O`: the inhibition entry in assay [1] was “Active”.

For `C[C@H]1CCc2c(cc(Br)c(F)c2Br)N1C=O`, the IC50 in assay [3] was determined as 31.3 µM; in assay [4], 17.1 µM.

`CC1CCc2c(cc(Br)c(F)c2Br)N1C=O` (centres undefined): the inhibition in assay [1] is 58.1%; in assay [2] it was 88.3%.

With `C[C@@H]1CCc2c(cc(Br)c(F)c2Br)N1`, the inhibition result in assay [1] is “Active”.
